Measurements: PMC8033778 (ACS Pharmacology & Translational Science, 2021)

Test: In vivo stability of 18F-labeled Tz-derivatives
Conditions: naïve mice, plasma 30 min p.i., radio-TLC, n = 4
In short: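 Naïve mice received the 18F-labeled tetrazine. Blood was collected after 30 min and plasma analysed by radio-TLC. Stability is expressed as the fraction (%) of radioactivity corresponding to intact compound (n = 4).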

in vivo stability (% intact [18F]Tz after 30 min): 26%
Compound: Cc1nnc(-c2ccc(OCc3cn(CC[18F])nn3)cc2)nn1 [[^18F]5, 3-(4-((1-(2-[18F]Fluoroethyl)-1H-1,2,3-triazol-4-yl)methoxy)phenyl)-6-methyl-1,2,4,5-tetrazine]
